Results published in ChEMBL document CHEMBL1155522, “Molecular docking studies of phlorotannins from Eisenia bicyclis with BACE1 inhibitory activity” (Bioorg Med Chem Lett, 2010).

What was measured:
Beta-secretase 1 [1] = target: T1, Beta-secretase 1 (Homo sapiens, UniProt P56817); assay: Inhibition of human recombinant BACE1 after 60 mins by FRET assay
How it was run: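 Test samples dissolved in 10% DMSO; the 50% inhibitory concentration is reported as mean ± S.E.M. of triplicate determinations.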

Beta-secretase 1 [2] = target: T1, Beta-secretase 1; assay: Noncompetitive inhibition of human recombinant BACE1 after 60 mins by Dixon plot analysis
How it was run: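 Inhibitor dissolved in 10% DMSO and tested at two concentrations. A Dixon plot of reciprocal enzyme velocity (1/V) against inhibitor concentration was used to assign the inhibition type and to derive the Ki of the enzyme–inhibitor complex.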

T1 sequence (P56817 whole entry): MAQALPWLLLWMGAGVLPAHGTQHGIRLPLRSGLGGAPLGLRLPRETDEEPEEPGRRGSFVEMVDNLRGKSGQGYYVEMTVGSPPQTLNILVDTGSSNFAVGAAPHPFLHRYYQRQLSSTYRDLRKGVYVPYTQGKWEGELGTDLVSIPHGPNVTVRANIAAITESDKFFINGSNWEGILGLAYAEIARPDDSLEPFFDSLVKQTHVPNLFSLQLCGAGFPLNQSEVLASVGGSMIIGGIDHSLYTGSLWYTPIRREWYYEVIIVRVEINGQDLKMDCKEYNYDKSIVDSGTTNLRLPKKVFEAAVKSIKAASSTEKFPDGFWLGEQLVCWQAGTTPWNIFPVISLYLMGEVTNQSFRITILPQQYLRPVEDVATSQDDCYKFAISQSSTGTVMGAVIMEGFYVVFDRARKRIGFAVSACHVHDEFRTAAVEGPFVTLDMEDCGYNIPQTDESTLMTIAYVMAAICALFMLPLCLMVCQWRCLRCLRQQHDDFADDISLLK

Row | Structure (SMILES) | Activity (Beta-secretase 1 [1]) | IC50 (Beta-secretase 1 [1]) | Ki (Beta-secretase 1 [2])
1 | Oc1cc(O)cc(Oc2c(O)cc(O)cc2Oc2c(O)cc(O)cc2O)c1 [TRIPHLOROETHOL A] | Dose-dependent effect | 11.7 µM | 12.1 µM
2 | Oc1cc(O)cc(Oc2c(O)cc(O)c3c2Oc2c(O)cc(Oc4c(O)cc(Oc5c(O)cc(O)c6c5Oc5c(O)cc(O)cc5O6)cc4O)cc2O3)c1 [DIECKOL] | Dose-dependent effect | 2.21 µM | 1.5 µM
3 | Oc1cc(O)cc(Oc2c(O)cc(O)c3c2Oc2c(O)cc(O)cc2O3)c1 [ECKOL] | Dose-dependent effect | 12.2 µM | 13.9 µM
4 | Oc1cc(O)cc(Oc2c(O)cc(O)c3c2Oc2c(O)cc(Oc4c(O)cc(O)cc4O)cc2O3)c1 | Dose-dependent effect | 8.59 µM | 7.2 µM
5 | Oc1cc(O)c2oc3cc(O)c4oc5cc(O)cc(O)c5oc4c3oc2c1 [DIOXINODEHYDROECKOL] | Dose-dependent effect | 5.35 µM | 8 µM
6 | Oc1cc(O)cc(Oc2c(O)cc(O)c3c2Oc2c(O)cc4oc5c(Oc6cc(O)cc(O)c6)c(O)cc(O)c5c4c2O3)c1 [PHLOROFUCOFUROECKOL A] | Dose-dependent effect | 2.13 µM | 1.3 µM
7 | O=c1c(O)c(-c2ccc(O)c(O)c2)oc2cc(O)cc(O)c12 | Dose-dependent effect | – | –
8 | Oc1cc(O)cc(O)c1 [PHLOROGLUCINOL] | Dose-dependent effect | 36.5 µM | –
